Assay results of several laboratories.
Protocols differ between the studies behind these lines.
Target: Serine/threonine-protein kinase 3 (STK3, Homo sapiens, UniProt Q13188)
Sequence (Q13188 1-491, as in one of the studies): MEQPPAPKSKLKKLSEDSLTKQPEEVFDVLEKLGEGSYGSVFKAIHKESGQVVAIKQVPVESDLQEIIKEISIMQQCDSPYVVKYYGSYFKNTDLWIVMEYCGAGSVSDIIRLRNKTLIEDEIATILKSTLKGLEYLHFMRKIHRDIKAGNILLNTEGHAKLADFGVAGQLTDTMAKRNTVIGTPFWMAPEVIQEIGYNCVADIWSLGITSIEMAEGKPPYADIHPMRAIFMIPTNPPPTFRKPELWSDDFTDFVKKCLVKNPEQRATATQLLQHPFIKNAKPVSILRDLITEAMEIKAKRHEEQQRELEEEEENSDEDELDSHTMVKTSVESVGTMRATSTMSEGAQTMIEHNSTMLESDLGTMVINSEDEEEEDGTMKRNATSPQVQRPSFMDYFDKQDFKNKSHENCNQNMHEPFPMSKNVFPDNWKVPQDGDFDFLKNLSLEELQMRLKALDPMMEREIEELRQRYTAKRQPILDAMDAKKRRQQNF

SMILES | assay | setting | remaining binding
CC(=O)Nc1c(C(C)=O)c(=O)n(C)c2nc(-c3ccc(Cl)cc3Cl)c(-c3ccc(Cl)cc3)cc12 | cell-free assay, competition with immobilised ligand | 1 µM | 100%
O=C(c1ccc(Nc2ncc(Cl)c(-c3cc4ccccc4s3)n2)cc1)N1CCC(N2CCCC2)CC1 | binding, competition with immobilised ligand | 1 µM | 65%
O=C(NCC1CCOCC1)c1n[nH]cc1NC(=O)c1c(F)cccc1F | binding, competition with immobilised ligand | 1 µM | 89%
C[C@@H](c1ccc(-n2cnc3c(N)ncnc32)cc1)N1CCc2nn(C)c(Cc3ccccc3)c2C1=O | binding, competition with immobilised ligand | 0.1 µM | 74%
CC(C)(O)c1cncc(-c2nc3ccc(F)cc3n2C2CC2)c1 | cell-free assay, competition with immobilised ligand | 1 µM | 100%
Nc1ncc2c(n1)-c1c([nH]c3ccc(C#CC4CC4)cc13)CCCC2 | binding, competition with immobilised ligand | 1 µM | 87%
N[C@H]1CCN(c2nccc(-c3cnn4ncccc34)n2)C1 | binding | 1 µM | 100%
CNC(=O)Nc1ccc2c(c1)[C@@]1(CC2)OC(=O)N(CC(=O)N(Cc2ccc(F)cc2)[C@@H](C)C(F)(F)F)C1=O | cell-free assay, competition with immobilised ligand | 1 µM | 97%
FC(F)(F)Oc1cccc(-c2cnc3ccc(-c4ccncc4)nn23)c1 | cell-free assay, competition with immobilised ligand | 5 µM | 58%
CNC(=O)[C@@H]1CC[C@@H](n2c(-c3ccc4cnccc4c3)nc3ccc(C(=O)NCc4cccc(C(N)=O)c4)cc32)C1 | binding, competition with immobilised ligand | 1 µM | 100%
C[C@H]1CCN(c2nccc(-c3cnn4ncccc34)n2)C1 | binding | 1 µM | 92%
COc1cc(-c2cn(C3CCc4ccccc4N(CC(F)(F)F)C3=O)nn2)ccc1-n1ccc(C)n1 (stereo not shown) | cell-free assay, competition with immobilised ligand | 1 µM | 84%
CN(CCCC(F)(F)F)c1nccc(-c2cnn3ncccc23)n1 | binding | 1 µM | 100%
O=C(Nc1cccnn1)N1CC(C/C=C/c2cncc(Oc3ccc(C(F)(F)F)cn3)n2)C1 | cell-free assay, competition with immobilised ligand | 1 µM | 80%
COc1ccnn2ncc(-c3ccnc(N(C)C)n3)c12 | binding | 1 µM | 100%
O=C(NCCCN1CCOCC1)c1ccc(Nc2nccc(-c3cc4ccccc4s3)n2)cc1 | binding, competition with immobilised ligand | 1 µM | 88%
CN(C)c1nccc(-c2cnn3ncccc23)n1 | binding | 1 µM | 100%
COc1cnc(Nc2cccc(S(N)(=O)=O)c2)nc1N1CCN(c2ccccc2)C(=O)C1 | binding, competition with immobilised ligand | 1 µM | 98%
CN(c1nccc(-c2cnn3ncccc23)n1)C1CC1 | binding | 1 µM | 98%
O=C(O)c1cc(-c2ccc(C3CCNCC3)cc2)c2ccc(-c3ccc(C(F)(F)F)cc3)cc2c1 | cell-free assay, competition with immobilised ligand | 1 µM | 100%
O=C(NCCCN1CCOCC1)c1ccc(Nc2ncc(Cl)c(-c3ccc(Cl)s3)n2)cc1 | binding, competition with immobilised ligand | 1 µM | 12%
CN(C)c1nccc(-c2cnc3ncccn23)n1 | binding | 1 µM | 62%
